The results in this text go back to ChEMBL document CHEMBL5143726, “Neutrophil Elastase-Activatable Prodrugs Based on an Alkoxyamine Platform to Deliver Alkyl Radicals Cytotoxic to Tumor Cells” (J Med Chem, 2022).

Each structure is given as a SMILES string. The source made the active and inactive calls. The rule behind the calls is not given here. Where a SMILES comes first, the peptide text is derived from it.

For data set [1], the system named is U-87 MG. The experiment in a line: Induction of apoptosis in human U87 cells assessed as phosphatidylserine translocation at 75 to 250 uM measured after 48 hrs in presence of human neutrophil elastase. The class given is functional, cell-based. As to conditions: U-87MG ATCC, dose 75-250 µM. An outline of the steps:
(§1)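 Serum-free U87 exposure to alkoxyamine 75, 150 or 250 μM with HNE 0.68 μM for 1 h, then 10% serum; followed 1–48 h. Live-cell RealTime-Glo reagent added, 60 min at 37 °C: annexin V phosphatidylserine binding by luminescence, membrane loss by cell-impermeant DNA dye fluorescence (ex 485/em 530 nm). Controls: HNE alone, untreated cells, doxorubicin 2 μM.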

For data set [2], the system named is U-87 MG. Description: Induction of apoptosis in human U87 cells assessed as reduction in cell membrane integrity at 75 to 250 uM measured after 48 hrs in presence of human neutrophil elastase. As to conditions: U-87MG ATCC, dose 75-250 µM. The class given is functional, cell-based. Summed up:
as §1

Data set [3] can be described thus: Prodrug activation assessed as urokinase mediated TEMPO release.
The test system of data set [4] is U-87 MG. Description: Cytotoxicity against human U87 cells assessed as cell viability at 100 to 400 uM measured after 24 to 72 hrs in absence of human neutrophil elastase by PrestoBlue reagent based assay. Format: functional, U-87MG ATCC. As to conditions: dose 100-400 µM, time 24-72 hrs. Summed up: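 U87 glioblastoma (DMEM, 10% FBS, 37 °C, 5% CO2) seeded 48 h, medium swapped to serum-free DMEM; prodrug 0–400 μM added without elastase, 1 h, then 10% serum restored; incubation 24, 48 or 72 h. Viability by resazurin-to-resorufin conversion (PrestoBlue, 1/10 volume, 30 min 37 °C), fluorescence ex 560/em 590 nm.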

Data set [5] in a line: Prodrug activation assessed as human neutrophil elastase mediated TEMPO release by EPR spectometric analysis. Summed up: (§2)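 Human neutrophil elastase (20 nM final) with prodrug (300 μM final) in 50 mM HEPES, 150 mM NaCl, 5 mM CaCl2, 0.05% IGEPAL, pH 7.4, in capillaries at 37 °C; released stable nitroxide (TEMPO or DBNO) quantified by EPR against internal spectrometer calibration.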

Data set [6] relates to U-87 MG. Description: Induction of apoptosis in human U87 cells assessed as activation of caspase3/7 at 75 to 250 uM measured after 48 hrs in presence of human neutrophil elastase by luminescence based multimode microplate reader assay. The class given is functional, cell-based. Conditions: U-87MG ATCC, dose 75-250 µM. An outline of the steps: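 U87 cells in serum-free DMEM given alkoxyamine (75, 150, 250 μM) plus HNE 0.68 μM for 1 h, then 10% serum added; sampled at 1, 3, 7, 24, 48 h. Caspase 3/7 read by lytic luminogenic substrate reagent, 15 min at room temperature, luminescence. Controls: HNE alone, cells alone, doxorubicin 2 μM.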

Data set [7] concerns U-87 MG. Description: Cytotoxicity against human U87 cells assessed as reduction in cell viability measured after 24 to 72 hrs in presence of human neutrophil elastase by PrestoBlue reagent based assay. Format: functional. As to conditions: dose 100-400 µM, time 24-72 hrs; for Activity: U-87MG ATCC, DDE = dose-dependent effect; for CC50: read-out: LC50 (the source's name). An outline of the steps: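 U87 cells cultured 48 h, medium changed to serum-free DMEM; prodrug (0–400 μM) plus human neutrophil elastase 0.68 μM added, 1 h incubation, then 10% serum added to stop enzyme and cells held 24, 48 or 72 h. Viability via resazurin (PrestoBlue), 30 min at 37 °C, fluorescence ex 560/em 590 nm.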

The subject of data set [8] is U-87 MG. Description: Cytotoxicity against human U87 cells assessed as reduction in cell viability at 400 uM measured after 48 hrs in absence of human neutrophil elastase by PrestoBlue reagent based assay. Conditions: U-87MG ATCC. Format: functional. Summed up: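 U87 glioblastoma cells grown 48 h in DMEM/10% FBS, then switched to serum-free DMEM; prodrug (400 μM) added without elastase, serum restored to 10% after 1 h, cells kept 48 h at 37 °C. Viability by resazurin (PrestoBlue) reduction, 30 min at 37 °C, fluorescence ex 560/em 590 nm.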

Data set [9] can be described thus: Prodrug activation assessed as human neutrophil elastase mediated DBNO release by EPR spectometric analysis. Summed up: as §2

Take `CC(ON1C(C)(C)CCCC1(C)C)c1ccc(NC(=O)[C@@H](NC(=O)[C@@H]2CCCN2C(=O)[C@H](C)NC(=O)[C@H](C)NC(=O)CCC(=O)O)C(C)C)cc1` (some centres not stated) (HELM PEPTIDE1{[O=C(O)CCC(=O)[*:2]].A.A.P.V.[CC(ON1C(C)(C)CCCC1(C)C)c1ccc(N[*:1])cc1]}$$$$V2.0): the result in the data set with U-87 MG [1], in the data set with U-87 MG [2] and in the data set with U-87 MG [6] was Active. The Drug metabolism result is recorded as “Metabolite_Notdetected” in data set [3] and “Metabolite_Detected” in [5]. For the same compound, the Activity was 100% in the data set on U-87 MG [4] and “Dde” with U-87 MG [7]. Also, in the data set on U-87 MG [7], the CC50 worked out at 150 µM.

Turning to `CC(ON1C(C)(C)CCCC1(C)C)c1ccc(OC(=O)[C@@H](NC(=O)[C@@H]2CCCN2C(=O)[C@H](C)NC(=O)[C@H](C)NC(=O)CCC(=O)O)C(C)C)cc1` (some centres not stated) (HELM PEPTIDE1{[O=C(O)CCC(=O)[*:2]].A.A.P.V.[CC(ON1C(C)(C)CCCC1(C)C)c1ccc(O[*:1])cc1]}$$$$V2.0), in the data set with U-87 MG [8], the result was Active. In [5], the Drug metabolism entry is listed as “Metabolite_Detected”. Further, in the data set on U-87 MG [7], the CC50 is 150 µM.

For `CC(ON(C(C)(C)C)C(C)(C)C)c1ccc(NC(=O)[C@@H](NC(=O)[C@@H]2CCCN2C(=O)[C@H](C)NC(=O)[C@H](C)NC(=O)CCC(=O)O)C(C)C)cc1` (some centres not stated) (HELM PEPTIDE1{[O=C(O)CCC(=O)[*:2]].A.A.P.V.[CC(ON(C(C)(C)C)C(C)(C)C)c1ccc(N[*:1])cc1]}$$$$V2.0), in data set [9], the Drug metabolism entry is “Metabolite_Detected”. Besides, in the data set with U-87 MG [7], the Activity result was “Dde” and the CC50 worked out at 150 µM.

Turning to `CC(ON(C(C)(C)C)C(C)(C)C)c1ccc(OC(=O)[C@@H](NC(=O)[C@@H]2CCCN2C(=O)[C@H](C)NC(=O)[C@H](C)NC(=O)CCC(=O)O)C(C)C)cc1` (some centres not stated) (HELM PEPTIDE1{[O=C(O)CCC(=O)[*:2]].A.A.P.V.[CC(ON(C(C)(C)C)C(C)(C)C)c1ccc(O[*:1])cc1]}$$$$V2.0), the Drug metabolism entry in [9] is “Metabolite_Detected”. Further, in the data set with U-87 MG [7], the Activity result is “Dde” and the CC50 came to 150 µM.
